Experimental findings from ChEMBL document CHEMBL1126865, “Structure-activity relationship within a series of pyrazolidinone antibacterial agents. 2. Effect of side-chain modification on in vitro activity and pharmacokinetic parameters” (J Med Chem, 1993) are described below.

Data set [1] relates to Staphylococcus aureus. Description: In vitro antibacterial activity against Staphylococcus aureus X1.1. In kind it is functional.
For data set [2], the system named is Streptococcus pneumoniae. Description: In vitro antibacterial activity against Streptococcus pneumoniae PARK. In kind it is functional.
Data set [3] concerns Klebsiella pneumoniae. Briefly: In vitro antibacterial activity against Klebsiella X26. In kind it is functional.
The nature of data set [4]: (§1) Plasma half-life in rats after intravenous administration. Format: ADME, organism-based. The following applies: rat. The method, boiled down:
(§2)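 Male Sprague-Dawley rats were given 20 mg/kg IV in 0.9% saline through an indwelling jugular cannula, which was also used for serial blood sampling. Plasma and cumulative urine (citrate pH 6.5, metabolism cages) were collected over 6 h and stored at -70 °C. Levels were measured by agar well diffusion bioassay against standard curves in plasma or citrate. Half-life = 0.693/β; recovery as % of dose.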

For data set [5], the system named is Staphylococcus epidermidis. Briefly: In vitro antibacterial activity against Staphylococcus epidermidis 222. Format: functional.
Data set [6] is described as follows: Maximum concentration in male rats after iv administration of 20 mg/kg. The following applies: rat, in vivo. On the set-up: dose 20 mg/kg, route intravenous. Format: ADME, organism-based. Summed up:
as §2

Data set [7] is described as follows: Urinary recovery expressed as percentage dose in male rats after iv administration of 20 mg/kg. The following applies: rat, urine. Also noted: dose 20 mg/kg, route intravenous. In kind it is ADME, organism-based. Summed up:
as §2

The subject of data set [8] is Haemophilus influenzae. Briefly: In vitro antibacterial activity against Haemophilus influenza C.L. Format: functional.
In data set [9] the test system is Klebsiella aerogenes. Description: In vitro antibacterial activity against Enterobacter aerogenes C32. Format: functional.
Data set [10] is described as follows: Half-life period in male rats after iv administration of 20 mg/kg. Format: ADME, organism-based. Also noted: dose 20 mg/kg, route intravenous. The following applies: rat, in vivo. Summed up:
as §2

Data set [11] has as its system Escherichia coli. Description: In vitro antibacterial activity against Escherichia coli EC14. Format: functional.
Data set [12] concerns Pseudomonas aeruginosa. Description: In vitro antibacterial activity against Pseudomonas PS72. Format: functional.
In data set [13] the test system is Rattus norvegicus. Described as §1. Format: functional, organism-based. The method, boiled down: as §2
The subject of data set [14] is Monkey. Description: (§3) Plasma half-life in monkey after intravenous administration. The following applies: Cercopithecidae. In kind it is functional, organism-based. The method, boiled down:
(§4)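 Male rhesus monkeys (n = 3) dosed iv at 30 mg/kg in 0.9% saline; plasma sampled from cephalic vein over 3 h. Drug levels by agar well diffusion bioassay (E. coli ATCC4157 or Proteus providentia XC24) against standard curves in spiked plasma. Samples stored at -70 °C. Half-life = 0.693/β, β the terminal slope of plasma vs time curve.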

The nature of data set [15]: Plasma half-life in human after intravenous administration. Format: ADME, organism-based.
Data set [16] in a line: as §3. The following applies: simiiformes. In kind it is ADME, organism-based. Summed up:
as §4

Values after ≈ are worked out from the molar mass of the structure shown. A value given as a limit tells only on which side of the number the result lay.

`CCCS(=O)(=O)C1=C(C(=O)O)N2C(=O)[C@@H](NC(=O)/C(=N/OCCCl)c3csc(N)n3)CN2C1`: the MIC stood at 8 µg/mL (≈ 15.4 µM) in [1]; 0.06 µg/mL (≈ 0.115 µM) in data set [2]; 0.03 µg/mL (≈ 0.0576 µM) in [3]; 16 µg/mL (≈ 30.7 µM) in [5]; 0.125 µg/mL (≈ 0.24 µM) in data set [8]; 0.5 µg/mL (≈ 0.96 µM) in data set [9]. In addition, the MIC in data set [11] is 0.125 µg/mL (≈ 0.24 µM); in data set [12], greater than 128 µg/mL. Also, the half-life is 15 min in data set [4] and 14.7 min in [10]. The concentration in data set [6] peaked (Cmax) at 74.3 µg/mL. The dose excreted in data set [7] was found to be 44.2%.

For `Cn1nnnc1SCC1=C(C(=O)O)N2C(=O)[C@@H](NC(=O)[C@H](O)c3ccccc3)[C@H]2SC1` [CEFAMANDOLE], the T1/2 is 15 min in data set [13] and 34 min in data set [14]. This compound yielded a half-life in [15] of 48 min.

Regarding `C=CCCO/N=C(/C(=O)N[C@H]1CN2CC(S(C)(=O)=O)=C(C(=O)O)N2C1=O)c1csc(N)n1`, the MIC in data set [1] was found to be 4 µg/mL (≈ 8.26 µM); in data set [2], 0.06 µg/mL (≈ 0.124 µM); in data set [3], 0.015 µg/mL (≈ 0.031 µM); in [5], 8 µg/mL (≈ 16.5 µM); in data set [8] it was 0.125 µg/mL (≈ 0.258 µM); in [9], 0.25 µg/mL (≈ 0.516 µM). Moreover, the MIC in [11] worked out at 0.06 µg/mL (≈ 0.124 µM); in [12], 128 µg/mL (≈ 264 µM). For the same compound, the half-life in data set [4] turned out to be 11 min; in data set [10], 11.3 min; in data set [16], 36 min. Besides, the highest level in data set [6] (Cmax) was 70.3 µg/mL. In addition, the dose excreted in data set [7] is 53.1%.

As to `CCN1CCN(C(=O)N[C@@H](C(=O)N[C@H]2CN3CC(C#N)=C(C(=O)O)N3C2=O)c2ccccc2)C(=O)C1=O`, the MIC in data set [1] is 16 µg/mL (≈ 31.4 µM); in data set [2], 4 µg/mL (≈ 7.85 µM); in [3], 0.5 µg/mL (≈ 0.981 µM); in [5], 32 µg/mL (≈ 62.8 µM); in data set [8] it was 0.5 µg/mL (≈ 0.981 µM); in [9], 2 µg/mL (≈ 3.93 µM). Moreover, the MIC came to 1 µg/mL (≈ 1.96 µM) in data set [11] and 128 µg/mL (≈ 251 µM) in data set [12].

Consider `CS(=O)(=O)C1=C(C(=O)O)N2C(=O)[C@@H](NC(=O)/C(=N/OCCCCCl)c3csc(N)n3)CN2C1`, for which the MIC in data set [1] came to 32 µg/mL (≈ 61.4 µM); in data set [2] it was 0.25 µg/mL (≈ 0.48 µM); in data set [3], 0.125 µg/mL (≈ 0.24 µM); in [5], 32 µg/mL (≈ 61.4 µM); in data set [8], 1 µg/mL (≈ 1.92 µM); in data set [9] it was 2 µg/mL (≈ 3.84 µM). Also, the results for the MIC in [11] and in data set [12] were 1 µg/mL (≈ 1.92 µM) and greater than 128 µg/mL, respectively.

Regarding `CC(C)(O/N=C(\C(=O)N[C@@H]1C(=O)N2C(C(=O)[O-])=C(C[n+]3ccccc3)CS[C@H]12)c1csc(N)n1)C(=O)O` [CEFTAZIDIME], the half-life is 23 min in data set [4], 108 min in data set [15] and 49 min in data set [16].

Consider `C=CCO/N=C(/C(=O)N[C@H]1CN2CC(C#N)=C(C(=O)O)N2C1=O)c1csc(N)n1`, for which the MIC amounted to 32 µg/mL (≈ 76.7 µM) in [1]; 0.125 µg/mL (≈ 0.299 µM) in [2]; 0.06 µg/mL (≈ 0.144 µM) in [3]; 16 µg/mL (≈ 38.3 µM) in data set [5]; 0.125 µg/mL (≈ 0.299 µM) in data set [8]; 0.5 µg/mL (≈ 1.2 µM) in data set [9]. The values for the MIC in data set [11] and in [12] were 0.125 µg/mL (≈ 0.299 µM) and greater than 128 µg/mL, respectively.

With `CCCO/N=C(/C(=O)N[C@H]1CN2CC(S(C)(=O)=O)=C(C(=O)O)N2C1=O)c1csc(N)n1`, the MIC in [1] was determined as 8 µg/mL (≈ 16.9 µM); in data set [2] it was 0.125 µg/mL (≈ 0.265 µM); in data set [3], 0.015 µg/mL (≈ 0.0317 µM); in data set [5], 16 µg/mL (≈ 33.9 µM); in [8], 0.125 µg/mL (≈ 0.265 µM); in [9], 0.25 µg/mL (≈ 0.529 µM). For the same compound, the MIC in data set [11] was 0.125 µg/mL (≈ 0.265 µM); in [12] it was 128 µg/mL (≈ 271 µM).

On to `CS(=O)(=O)C1=C(C(=O)O)N2C(=O)[C@@H](NC(=O)/C(=N/OCCBr)c3csc(N)n3)CN2C1`, for which the MIC came to 8 µg/mL (≈ 14.9 µM) in data set [1]; 0.125 µg/mL (≈ 0.233 µM) in data set [2]; 0.03 µg/mL (≈ 0.0558 µM) in data set [3]; 8 µg/mL (≈ 14.9 µM) in data set [5]; 0.125 µg/mL (≈ 0.233 µM) in [8]; 0.125 µg/mL (≈ 0.233 µM) in [9]. In addition, the MIC was 0.125 µg/mL (≈ 0.233 µM) in [11] and greater than 128 µg/mL in data set [12].

`C=CCO/N=C(/C(=O)N[C@H]1CN2CC(S(C)(=O)=O)=C(C(=O)O)N2C1=O)c1csc(N)n1`: the MIC in [1] was determined as 8 µg/mL (≈ 17 µM); in [2], 0.125 µg/mL (≈ 0.266 µM); in [3], 0.03 µg/mL (≈ 0.0638 µM); in data set [5] it was 16 µg/mL (≈ 34 µM); in [8], 0.125 µg/mL (≈ 0.266 µM); in data set [9], 0.25 µg/mL (≈ 0.531 µM). Moreover, the MIC amounted to 0.125 µg/mL (≈ 0.266 µM) in [11] and 128 µg/mL (≈ 272 µM) in [12].

For `CCS(=O)(=O)C1=C(C(=O)O)N2C(=O)[C@@H](NC(=O)/C(=N/OCCCl)c3csc(N)n3)CN2C1`, the MIC is 16 µg/mL (≈ 31.6 µM) in data set [1]; 0.25 µg/mL (≈ 0.493 µM) in [2]; 0.125 µg/mL (≈ 0.247 µM) in data set [3]; 32 µg/mL (≈ 63.1 µM) in data set [5]; 1 µg/mL (≈ 1.97 µM) in data set [8]; 0.5 µg/mL (≈ 0.986 µM) in data set [9]. The MIC in [11] is 0.25 µg/mL (≈ 0.493 µM); in [12], greater than 128 µg/mL.
